Experiments:
[1] = Inhibition of HIV-1 3B wild type reverse transcriptase infected in human MT4 cells assessed as protection against virus-induced cytopathic effect measured at 5 days post infection by MTT assay; format: cell-based; conditions: Human immunodeficiency virus 1, 3B, MT4, 120 h
Summary of the method: (§1)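 MT-4 cells spun down (5 min, 220 g), resuspended at 6 x 10^5 cells/mL and infected with 100-300 CCID50 virus. Serial 5-fold compound dilutions added at infection, triplicate wells. After 5 days, viability read by MTT reduction at 540 and 690 nm using the median of three wells. […] Mean of at least three independent experiments.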

[2] = system: Human immunodeficiency virus 2; assay: Antiviral activity against HIV-2 ROD infected in human MT4 cells assessed as protection against virus induced cytopathic effect measured at 5 days post infection by MTT assay; format: functional, cell-based; conditions: Human immunodeficiency virus 2, ISOLATE ROD, MT4, 120 h; summary of the method: as §1
[3] = Cytotoxicity against human MT4 cells assessed as reduction in cell viability after 5 days by MTT assay; format: cell-based
Summary of the method: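 Mock-infected exponentially growing MT-4 cells (6 x 10^5 cells/mL) given serial 5-fold compound dilutions in triplicate wells in parallel with the infected series. Viability measured by MTT after 5 days, absorbance at 540/690 nm, median of three wells. […] Mean of at least three independent experiments.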

[4] = Selectivity index, ratio of CC50 for human MT4 cells to EC50 for HIV-1 3B wild type reverse transcriptase infected in human MT4 cells; format: toxicity, cell-based; conditions: read-out: Ratio CC50/EC50
Summary of the method: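 SI calculated as CC50 in mock-infected MT-4 cells divided by EC50 against HIV-1 IIIB. Both values come from the same 5-day MTT run, with infected and mock-infected triplicate series tested in parallel.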

Structure (SMILES)	EC50 [1] [µM]	EC50 [2] [µM]	CC50 at 120 h [3] [µM]	selectivity ratio [4]
N#Cc1ccc(Nc2nccc(OCc3ccccc3)n2)cc1	0.022	> 13	13	591
N#Cc1ccc(Nc2nccc(OCc3ccc4ccccc4c3)n2)cc1	0.17	> 212	212	1250
CN(C)c1ccnc(Nc2ccc(C#N)cc2)n1	> 34	> 34	34	< 1
N#Cc1ccc(Nc2nccc(OCc3cccc(Br)c3)n2)cc1	0.048	> 221	221	4600
N#Cc1ccc(Nc2nccc(OCc3cccc(F)c3)n2)cc1	0.014	> 105	105	7500
COc1ccccc1COc1ccnc(Nc2ccc(C#N)cc2)n1	0.027	> 8.9	8.9	356
N#Cc1ccc(Nc2nccc(OCc3cccc(C#N)c3)n2)cc1	0.18	> 4.1	4.1	23
N#Cc1ccc(Nc2nccc(OCc3ccccc3C#N)n2)cc1	0.014	> 113	113	8070
N#Cc1ccc(Nc2nccc(OCc3ccccc3C(F)(F)F)n2)cc1	1.7	> 173	173	102
N#Cc1ccc(Nc2nccc(OCc3ccccc3F)n2)cc1	0.0058	> 151	151	26000
Cc1cc(C)nc(Sc2ccnc(Nc3ccc(C#N)cc3)n2)n1	27	> 224	224	8
N#Cc1ccc(Nc2nccc(OCc3cccc(C(F)(F)F)c3)n2)cc1	0.61	> 118	118	193
N#Cc1ccc(Nc2nccc(OCc3cccc(Cl)c3)n2)cc1	0.049	> 153	153	3120
Cc1cccc(COc2ccnc(Nc3ccc(C#N)cc3)n2)c1	0.0088	> 30	30	3410
N#Cc1ccc(Nc2nccc(OCc3cc(F)ccc3Br)n2)cc1	0.039	> 190	190	4870
N#Cc1ccc(Nc2nccc(OCc3ccccc3Br)n2)cc1	0.036	> 130	130	3610
N#Cc1ccc(Nc2nccc(OCc3ccc(F)cc3)n2)cc1	0.92	> 81	81	88
COc1cccc(COc2ccnc(Nc3ccc(C#N)cc3)n2)c1	0.025	> 118	118	4720

Structure (SMILES)	EC50 [1] [µM]	EC50 [2] [µM]	CC50 at 120 h [3] [µM]	selectivity ratio [4]
N#Cc1ccc(Nc2nccc(OCc3cccc4ccccc34)n2)cc1	0.015	> 7.7	7.7	513
N#Cc1ccc(Nc2nccc(OCc3ccc(Br)cc3F)n2)cc1	0.22	> 141	141	641
N#Cc1ccc(Nc2nccc(OCc3cccnc3)n2)cc1	0.77	> 6.4	6.4	8
N#Cc1ccc(Nc2nccc(OCc3ccc(Br)cc3)n2)cc1	4.7	> 16	16	3.4
N#Cc1ccc(Nc2nccc(OCc3ccccc3Cl)n2)cc1	0.034	> 146	146	4420
Cc1ccc(COc2ccnc(Nc3ccc(C#N)cc3)n2)cc1	0.16	> 81	81	495
N#Cc1ccc(COc2ccnc(Nc3ccc(C#N)cc3)n2)cc1	1.4	> 209	209	149
COc1cc(COc2ccnc(Nc3ccc(C#N)cc3)n2)cc(OC)c1	0.0089	> 44	44.2	4940
N#Cc1ccc(Nc2nccc(NCc3ccccn3)n2)cc1	0.0076	> 8.5	8.5	1120
N#Cc1ccc(Nc2nccc(OCc3ccc(Cl)cc3)n2)cc1	0.84	> 156	156	186
Cc1ccccc1COc1ccnc(Nc2ccc(C#N)cc2)n1	0.16	> 12	12	75
COc1ccc(COc2ccnc(Nc3ccc(C#N)cc3)n2)cc1	1	> 102	102	102
CC(C)Nc1cccnc1N1CCN(C(=O)c2cc3cc(NS(C)(=O)=O)ccc3[nH]2)CC1 [DELAVIRDINE]	0.037		23	
O=C1Nc2ccc(Cl)cc2[C@@](C#CC2CC2)(C(F)(F)F)O1 [EFAVIRENZ]	0.0073			
Cc1cc(C#N)cc(C)c1Oc1nc(Nc2ccc(C#N)cc2)nc(N)c1Br [ETRAVIRINE]	0.0042		1.9	
Cc1ccnc2c1NC(=O)c1cccnc1N2C1CC1 [NEVIRAPINE]	0.21		> 15	
Cc1cn([C@H]2C[C@H](N=[N+]=[N-])[C@@H](CO)O2)c(=O)[nH]c1=O [ZIDOVUDINE]	0.011			

Source: ChEMBL document CHEMBL4038278, “Structural modifications of diarylpyrimidines (DAPYs) as HIV-1 NNRTIs: Synthesis, anti-HIV activities and SAR” (Bioorg Med Chem, 2017)
